According to ChEMBL document CHEMBL1156750 (Bioorg Med Chem Lett, 2009):
“And” between values parts separate entries of the source, which are not always exact repeats. Equal values may be shown once.

Experiments:
[1] = […] residence time in rat at 10 mg/kg, iv; type: ADME, organism-based; design: dose 10 mg/kg, route intravenous; settings: in vivo
In short: (§1)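 Pharmacokinetics in fasted rat, dog and monkey, n = 3 per species. The compound was dosed at 10 mg/mL in PEG400/water (1:1, v/v). Doses were 10 mg/kg iv and po in rat, 2 mg/kg iv and po in dog, and 10 mg/kg iv and po in monkey. Clearance, Vdss, MRT and Tmax were derived from plasma profiles; oral bioavailability came from the po and iv data.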

[2] = […] residence time in dog at 2 mg/kg, iv; type: ADME, organism-based, Canis lupus familiaris; design: dose 2 mg/kg, route intravenous; settings: in vivo; in short: as §1
Cytochrome P450 2C9 [3] = molecular target: T1, Cytochrome P450 2C9 (Homo sapiens, UniProt P11712); assay: Inhibition of CYP2C9; type: ADME
[4] = molecular target: Amine oxidase [flavin-containing] A (Rattus norvegicus, UniProt P21396); assay: Inhibition of rat MAO-A at 10 uM
Cytochrome P450 2C9 [5] = molecular target: T1, Cytochrome P450 2C9; assay: Inhibition of CYP2C9 by HHA assay; type: ADME
[6] = […] residence time in monkey at 10 mg/kg, iv; type: ADME, organism-based, Macaca mulatta; design: dose 10 mg/kg, route intravenous; settings: rhesus monkey, in vivo; in short: as §1
[7] = Half life in rat at 10 mg/kg, iv; type: ADME, organism-based; design: dose 10 mg/kg, route intravenous; settings: in vivo
In short: (§2)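 Fasted animals, n = 3 per species (rat, dog, monkey). Compound was dosed iv or po in a vehicle of 10 mg/mL in PEG400/water (1:1, v/v). Parameters reported were CLtotal, Vdss, t1/2, MRT, Cmax, Tmax and oral bioavailability.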

Cytochrome P450 2C19 [8] = molecular target: T2, Cytochrome P450 2C19 (Homo sapiens, UniProt P33261); assay: Inhibition of CYP2C19 by HHA assay; type: ADME
Prothrombin = Prothrombin (Homo sapiens, UniProt P00734); assay: Inhibition of human Thrombin
Cytochrome P450 3A4 [9] = molecular target: T3, Cytochrome P450 3A4 (Homo sapiens, UniProt P08684); assay: Inhibition of CYP3A4 by HHA assay; type: ADME
[10] = Total clearance in rat at 10 mg/kg, iv; type: ADME, organism-based; design: dose 10 mg/kg, route intravenous; settings: in vivo; in short: as §1
[11] = Cmax in rat at 10 mg/kg, po; type: ADME, organism-based; design: dose 10 mg/kg, route oral; settings: in vivo; in short: as §2
[12] = molecular target: Tissue-type plasminogen activator (Homo sapiens, UniProt P00750); assay: Inhibition of human t-PA
Cytochrome P450 2C19 [13] = molecular target: T2, Cytochrome P450 2C19; assay: Inhibition of CYP2C19; type: ADME
Cytochrome P450 2D6 [14] = molecular target: T4, Cytochrome P450 2D6 (Homo sapiens, UniProt P10635); assay: Inhibition of CYP2D6 by HHA assay; type: ADME
[15] = molecular target: Voltage-gated inwardly rectifying potassium channel KCNH2 (Homo sapiens, UniProt Q12809); assay: Inhibition of human ERG
[16] = Tmax in dog at 2 mg/kg, po; type: ADME, organism-based, Canis lupus familiaris; design: dose 2 mg/kg, route oral; settings: in vivo; in short: as §1
[17] = Cmax in monkey at 10 mg/kg, po; type: ADME, organism-based, Macaca mulatta; design: dose 10 mg/kg, route oral; settings: rhesus monkey, in vivo; in short: as §2
[18] = Total clearance in monkey at 10 mg/kg, iv; type: ADME, organism-based, Macaca mulatta; design: dose 10 mg/kg, route intravenous; settings: rhesus monkey, in vivo; in short: as §1
[19] = molecular target: Vitamin K-dependent protein C (Homo sapiens, UniProt P04070); assay: Inhibition of human Activated protein C
[20] = Oral bioavailability in monkey at 10 mg/kg; type: ADME, organism-based, Macaca mulatta; settings: rhesus monkey, in vivo; in short: as §1
[21] = molecular target: Amine oxidase [flavin-containing] B (Rattus norvegicus, UniProt P19643); assay: Inhibition of rat MAO-B at 10 uM
[22] = molecular target: T5, Voltage-gated L-type calcium channel (Rattus norvegicus, UniProt P22002+Q02485+P27732); assay: Inhibition of rat L type calcium channel at verapamil site at 10 uM
[23] = molecular target: Nuclear receptor subfamily 1 group I member 2 (Homo sapiens, UniProt O75469); assay: Inhibition of PXR
[24] = Plasma protein binding in Sprague-Dawley rat plasma at 30 mg/kg, id; type: ADME, organism-based; design: dose 30 mg/kg, route intraduodenal; settings: read-out: PPB (converted)
Cytochrome P450 3A4 [25] = molecular target: T3, Cytochrome P450 3A4; assay: Inhibition of CYP3A4 using BZR as substrate; type: ADME
[26] = Half life in monkey at 10 mg/kg, iv; type: ADME, organism-based, Macaca mulatta; design: dose 10 mg/kg, route intravenous; settings: rhesus monkey, in vivo; in short: as §2
Cytochrome P450 3A4 [27] = molecular target: T3, Cytochrome P450 3A4; assay: Inhibition of CYP3A4 using BFC as a substrate; type: ADME
[28] = molecular target: T5, Voltage-gated L-type calcium channel; assay: Inhibition of rat L type calcium channel at DHP site at 10 uM
[29] = Cmax in dog at 2 mg/kg, po; type: ADME, organism-based, Canis lupus familiaris; design: dose 2 mg/kg, route oral; settings: in vivo; in short: as §2
[30] = Volume of distribution in steady state in rat at 10 mg/kg, iv; type: ADME, organism-based; design: dose 10 mg/kg, route intravenous; settings: in vivo, read-out: Vdss; in short: as §1
[31] = Tmax in monkey at 10 mg/kg, po; type: ADME, organism-based, Macaca mulatta; design: dose 10 mg/kg, route oral; settings: rhesus monkey, in vivo; in short: as §1
[32] = Volume of distribution in steady state in monkey at 10 mg/kg, iv; type: ADME, organism-based, Macaca mulatta; design: dose 10 mg/kg, route intravenous; settings: rhesus monkey, in vivo, read-out: Vdss; in short: as §1
[33] = Half life in dog at 2 mg/kg, iv; type: ADME, organism-based, Canis lupus familiaris; design: dose 2 mg/kg, route intravenous; settings: in vivo; in short: as §2
Plasminogen = Plasminogen (Homo sapiens, UniProt P00747); assay: Inhibition of human plasmin
[34] = Tmax in rat at 10 mg/kg, po; type: ADME, organism-based; design: dose 10 mg/kg, route oral; settings: in vivo; in short: as §1
[35] = Oral bioavailability in rat at 10 mg/kg; type: ADME, organism-based; settings: in vivo; in short: as §1
Cytochrome P450 1A2 = Cytochrome P450 1A2 (Homo sapiens, UniProt P05177); assay: Inhibition of CYP1A2; type: ADME
[36] = Oral bioavailability in dog at 2 mg/kg; type: ADME, organism-based, Canis lupus familiaris; settings: in vivo; in short: as §1
[37] = molecular target: Urokinase-type plasminogen activator (Homo sapiens, UniProt P00749); assay: Inhibition of human u-PA
[38] = Total clearance in dog at 2 mg/kg, iv; type: ADME, organism-based, Canis lupus familiaris; design: dose 2 mg/kg, route intravenous; settings: in vivo; in short: as §1
Cytochrome P450 2D6 [39] = molecular target: T4, Cytochrome P450 2D6; assay: Inhibition of CYP2D6; type: ADME
[40] = Volume of distribution in steady state in dog at 2 mg/kg, iv; type: ADME, organism-based, Canis lupus familiaris; design: dose 2 mg/kg, route intravenous; settings: in vivo, read-out: Vdss; in short: as §1

T1 sequence (P11712 whole entry): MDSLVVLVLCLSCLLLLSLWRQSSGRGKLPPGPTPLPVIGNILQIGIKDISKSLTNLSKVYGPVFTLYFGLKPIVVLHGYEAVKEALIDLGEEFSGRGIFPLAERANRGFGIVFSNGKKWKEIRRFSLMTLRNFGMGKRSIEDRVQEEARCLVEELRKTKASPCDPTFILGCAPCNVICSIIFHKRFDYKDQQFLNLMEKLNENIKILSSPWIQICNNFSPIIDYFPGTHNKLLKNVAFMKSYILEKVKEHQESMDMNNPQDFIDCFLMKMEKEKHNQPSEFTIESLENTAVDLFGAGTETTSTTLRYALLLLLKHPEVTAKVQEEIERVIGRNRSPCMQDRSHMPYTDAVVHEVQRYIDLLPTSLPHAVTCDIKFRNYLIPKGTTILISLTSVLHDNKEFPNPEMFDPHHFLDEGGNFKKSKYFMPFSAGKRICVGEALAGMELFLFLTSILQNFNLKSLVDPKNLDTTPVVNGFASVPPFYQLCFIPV
T3 sequence (P08684 whole entry): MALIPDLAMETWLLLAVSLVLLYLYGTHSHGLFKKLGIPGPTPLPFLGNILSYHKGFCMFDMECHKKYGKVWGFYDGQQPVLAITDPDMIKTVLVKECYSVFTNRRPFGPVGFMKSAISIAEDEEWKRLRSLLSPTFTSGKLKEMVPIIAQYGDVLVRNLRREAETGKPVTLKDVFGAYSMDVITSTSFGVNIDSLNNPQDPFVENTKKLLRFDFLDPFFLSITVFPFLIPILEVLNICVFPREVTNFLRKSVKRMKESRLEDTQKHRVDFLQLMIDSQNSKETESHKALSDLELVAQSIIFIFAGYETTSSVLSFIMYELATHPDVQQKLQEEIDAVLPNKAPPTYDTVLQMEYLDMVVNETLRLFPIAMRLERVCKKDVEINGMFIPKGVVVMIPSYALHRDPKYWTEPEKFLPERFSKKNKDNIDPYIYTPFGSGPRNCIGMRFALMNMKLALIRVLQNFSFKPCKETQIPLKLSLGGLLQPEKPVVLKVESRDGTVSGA
T2 sequence (P33261 whole entry): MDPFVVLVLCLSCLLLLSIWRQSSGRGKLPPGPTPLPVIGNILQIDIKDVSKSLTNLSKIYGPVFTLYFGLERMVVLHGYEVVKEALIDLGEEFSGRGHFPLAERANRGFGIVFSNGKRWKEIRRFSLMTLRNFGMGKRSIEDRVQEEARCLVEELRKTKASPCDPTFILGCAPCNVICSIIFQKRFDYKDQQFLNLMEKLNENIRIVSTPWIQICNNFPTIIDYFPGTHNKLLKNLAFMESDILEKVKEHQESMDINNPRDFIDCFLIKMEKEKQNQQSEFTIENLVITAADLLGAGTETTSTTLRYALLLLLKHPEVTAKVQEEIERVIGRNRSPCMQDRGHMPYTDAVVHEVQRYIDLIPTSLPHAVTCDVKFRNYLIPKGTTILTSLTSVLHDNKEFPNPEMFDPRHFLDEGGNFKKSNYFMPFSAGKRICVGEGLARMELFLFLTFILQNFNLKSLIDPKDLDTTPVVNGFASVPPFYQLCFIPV
T4 sequence (P10635 whole entry): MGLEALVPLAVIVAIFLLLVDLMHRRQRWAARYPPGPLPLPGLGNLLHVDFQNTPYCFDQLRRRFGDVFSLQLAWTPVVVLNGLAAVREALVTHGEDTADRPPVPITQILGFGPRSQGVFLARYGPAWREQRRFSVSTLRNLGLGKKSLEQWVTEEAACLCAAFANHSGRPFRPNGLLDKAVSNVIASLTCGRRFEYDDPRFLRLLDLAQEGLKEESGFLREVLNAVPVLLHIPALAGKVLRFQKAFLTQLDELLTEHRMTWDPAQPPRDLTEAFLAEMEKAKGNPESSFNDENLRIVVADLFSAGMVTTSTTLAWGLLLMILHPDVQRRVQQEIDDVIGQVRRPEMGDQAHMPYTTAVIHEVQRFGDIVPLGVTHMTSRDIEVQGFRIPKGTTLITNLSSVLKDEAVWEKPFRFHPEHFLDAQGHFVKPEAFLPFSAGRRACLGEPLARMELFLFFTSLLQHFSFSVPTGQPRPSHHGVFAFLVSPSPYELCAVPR
Chain of Amine oxidase [flavin-containing] A (P21396 whole entry): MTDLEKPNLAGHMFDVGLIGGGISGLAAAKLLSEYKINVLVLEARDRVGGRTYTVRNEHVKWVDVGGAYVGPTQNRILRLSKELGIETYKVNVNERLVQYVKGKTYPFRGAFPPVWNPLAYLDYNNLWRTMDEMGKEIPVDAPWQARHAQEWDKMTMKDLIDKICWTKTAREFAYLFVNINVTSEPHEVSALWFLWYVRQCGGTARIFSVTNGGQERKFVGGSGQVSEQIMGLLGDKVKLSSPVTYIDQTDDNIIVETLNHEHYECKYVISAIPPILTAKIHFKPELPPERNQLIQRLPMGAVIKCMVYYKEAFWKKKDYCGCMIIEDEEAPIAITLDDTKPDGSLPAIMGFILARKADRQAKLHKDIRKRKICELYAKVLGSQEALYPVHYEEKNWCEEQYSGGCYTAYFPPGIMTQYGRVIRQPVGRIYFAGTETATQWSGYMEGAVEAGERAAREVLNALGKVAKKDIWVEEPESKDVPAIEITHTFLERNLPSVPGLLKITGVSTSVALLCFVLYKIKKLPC
Chain of Cytochrome P450 1A2 (P05177 whole entry): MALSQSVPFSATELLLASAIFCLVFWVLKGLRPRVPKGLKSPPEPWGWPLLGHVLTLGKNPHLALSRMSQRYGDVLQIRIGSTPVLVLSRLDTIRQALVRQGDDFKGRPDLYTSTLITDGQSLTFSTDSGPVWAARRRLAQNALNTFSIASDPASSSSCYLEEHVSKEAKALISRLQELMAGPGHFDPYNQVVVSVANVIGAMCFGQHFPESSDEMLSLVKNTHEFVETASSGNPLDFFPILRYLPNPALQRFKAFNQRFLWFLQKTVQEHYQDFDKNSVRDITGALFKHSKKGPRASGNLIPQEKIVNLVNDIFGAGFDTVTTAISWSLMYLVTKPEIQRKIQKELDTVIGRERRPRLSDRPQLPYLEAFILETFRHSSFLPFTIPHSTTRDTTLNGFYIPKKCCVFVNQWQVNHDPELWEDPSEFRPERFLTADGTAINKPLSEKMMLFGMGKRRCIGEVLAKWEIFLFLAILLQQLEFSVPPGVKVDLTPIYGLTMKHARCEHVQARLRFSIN
Chain of Amine oxidase [flavin-containing] B (P19643 whole entry): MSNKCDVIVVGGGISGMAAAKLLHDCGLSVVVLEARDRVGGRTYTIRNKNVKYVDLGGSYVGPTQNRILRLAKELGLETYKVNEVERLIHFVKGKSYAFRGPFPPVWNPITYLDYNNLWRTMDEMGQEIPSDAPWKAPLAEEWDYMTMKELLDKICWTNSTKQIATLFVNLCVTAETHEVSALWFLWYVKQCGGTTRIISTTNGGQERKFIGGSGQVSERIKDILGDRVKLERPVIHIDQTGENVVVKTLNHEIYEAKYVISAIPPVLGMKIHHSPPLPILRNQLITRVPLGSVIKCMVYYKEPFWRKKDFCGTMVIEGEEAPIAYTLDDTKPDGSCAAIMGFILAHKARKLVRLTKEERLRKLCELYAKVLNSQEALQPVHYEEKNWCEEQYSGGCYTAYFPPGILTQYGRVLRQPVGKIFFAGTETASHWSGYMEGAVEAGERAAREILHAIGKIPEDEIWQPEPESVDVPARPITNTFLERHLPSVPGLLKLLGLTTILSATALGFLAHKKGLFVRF
Chain of Tissue-type plasminogen activator (P00750 whole entry): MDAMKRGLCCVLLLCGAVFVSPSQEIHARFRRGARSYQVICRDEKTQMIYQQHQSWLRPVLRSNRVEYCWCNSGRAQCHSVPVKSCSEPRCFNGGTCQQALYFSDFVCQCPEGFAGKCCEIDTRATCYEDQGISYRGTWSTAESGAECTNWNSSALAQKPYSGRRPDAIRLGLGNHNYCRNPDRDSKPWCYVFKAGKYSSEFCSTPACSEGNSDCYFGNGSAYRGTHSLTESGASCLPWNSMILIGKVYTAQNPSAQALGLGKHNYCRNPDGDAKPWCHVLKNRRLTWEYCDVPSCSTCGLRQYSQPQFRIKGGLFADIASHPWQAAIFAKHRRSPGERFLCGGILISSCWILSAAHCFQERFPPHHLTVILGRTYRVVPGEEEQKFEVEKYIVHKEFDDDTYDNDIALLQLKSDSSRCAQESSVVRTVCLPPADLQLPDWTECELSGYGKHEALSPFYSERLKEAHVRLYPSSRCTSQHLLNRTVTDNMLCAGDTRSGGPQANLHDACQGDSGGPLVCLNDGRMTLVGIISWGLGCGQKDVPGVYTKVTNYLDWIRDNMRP
Chain of Nuclear receptor subfamily 1 group I member 2 (O75469 whole entry): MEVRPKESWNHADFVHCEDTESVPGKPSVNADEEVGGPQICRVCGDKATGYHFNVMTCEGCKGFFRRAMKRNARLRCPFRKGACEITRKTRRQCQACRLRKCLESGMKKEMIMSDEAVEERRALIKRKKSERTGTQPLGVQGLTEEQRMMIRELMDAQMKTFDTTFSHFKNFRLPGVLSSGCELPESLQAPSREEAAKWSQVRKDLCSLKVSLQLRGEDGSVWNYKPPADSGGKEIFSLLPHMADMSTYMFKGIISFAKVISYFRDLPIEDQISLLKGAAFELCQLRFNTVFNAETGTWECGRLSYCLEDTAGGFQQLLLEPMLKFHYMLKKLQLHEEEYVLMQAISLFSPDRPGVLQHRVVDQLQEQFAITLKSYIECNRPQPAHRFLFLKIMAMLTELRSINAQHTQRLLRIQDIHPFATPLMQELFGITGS
Chain of Vitamin K-dependent protein C (P04070 43-197 limits assumed): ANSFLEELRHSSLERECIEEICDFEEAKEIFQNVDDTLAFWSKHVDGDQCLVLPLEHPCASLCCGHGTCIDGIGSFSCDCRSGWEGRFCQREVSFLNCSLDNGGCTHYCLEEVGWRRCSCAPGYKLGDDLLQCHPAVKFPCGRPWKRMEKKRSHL
Chain of Vitamin K-dependent protein C (P04070 212-461 limits assumed): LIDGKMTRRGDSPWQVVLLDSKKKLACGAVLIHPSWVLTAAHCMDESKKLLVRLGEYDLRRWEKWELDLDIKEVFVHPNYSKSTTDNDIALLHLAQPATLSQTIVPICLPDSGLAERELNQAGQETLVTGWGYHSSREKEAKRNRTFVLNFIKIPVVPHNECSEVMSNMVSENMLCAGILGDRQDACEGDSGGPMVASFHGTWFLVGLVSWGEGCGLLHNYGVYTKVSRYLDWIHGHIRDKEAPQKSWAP

For `Cc1cc2cc(N=C(NC(=O)c3ccc(C(=O)N(C)C)nc3)N[C@H]3CCCCN(CC(=O)N4CCCC4)C3=O)ccc2o1`, the MRT [1] was 2 h, the MRT [2] was 9 h and the IC50 (Cytochrome P450 2C9 [3]) was 43 µM and > 40 µM. The Activity [4] was “Not Active”, the IC50 (Cytochrome P450 2C9 [5]) was over 200 µM and the MRT [6] was 4 h. For the same compound, the half-life [7] was 1.6 h, the IC50 (Cytochrome P450 2C19 [8]) was over 200 µM and the Ki (Prothrombin) was 2.3 µM. For the same compound, the IC50 (Cytochrome P450 3A4 [9]) was over 200 µM, the clearance [10] was 27 mL/min/kg and the Cmax [11] was 2200 ng/mL. The Ki [12] was 0.665 µM, the IC50 (Cytochrome P450 2C19 [13]) was 51 µM and 40 µM and the IC50 (Cytochrome P450 2D6 [14]) was over 200 µM. For the same compound, the Activity [15] was “Not Active”, the Tmax [16] was 1.3 h and the Cmax [17] was 2100 ng/mL. For the same compound, the clearance [18] was 11 mL/min/kg, the Ki [19] was over 18 µM and the bioavailability [20] was 28%. For the same compound, the Activity [21] was “Not Active”, the Activity [22] was “Not Active” and the Activity [23] was “Not Active”. The fraction unbound [24] was 0.28, the IC50 (Cytochrome P450 3A4 [25]) was over 40 µM and the half-life [26] was 14 h. For the same compound, the IC50 (Cytochrome P450 3A4 [27]) was 39 µM, the Activity [28] was “Not Active” and the Cmax [29] was 2800 ng/mL. For the same compound, the Vd [30] was 3.3 L/kg, the Tmax [31] was 1.8 h and the Vd [32] was 2.3 L/kg. The half-life [33] was 8.6 h, the Ki (Plasminogen) was over 16 µM and the Tmax [34] was 0.6 h. For the same compound, the bioavailability [35] was 55%, the IC50 (Cytochrome P450 1A2) was over 40 µM and the bioavailability [36] was 77%. It also gave a Ki [37] of over 7.8 µM, a clearance [38] of 1.9 mL/min/kg and an IC50 (Cytochrome P450 2D6 [39]) of over 40 µM. The Vd [40] was 0.96 L/kg.
